The target of one experiment is Cannabinoid receptor 2 (Homo sapiens, UniProt P34972). The experiment in a line: Binding affinity to human CB2 receptor expressed in COS cells. Format: cell-based. The essentials: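 Human CB2 receptor expressed by transfection in COS cells. Each value is the mean of 4 separate determinations.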
Experiment [1] deals with Transient receptor potential cation channel subfamily A member 1 (Rattus norvegicus) (UniProt Q6RI86). The experiment in a line: Agonist activity at rat TRPA1 channel expressed in human HEK293 cells assessed as elevation in intracellular calcium flux at 100 uM relative to mustard oil. It is filed as functional, cell-based. The essentials:
(§1)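 Stably rat TRPA1-transfected HEK-293 cells, grown 3 days, were loaded with 4 µM Fluo4-AM plus 0.02% Pluronic for 1 h at room temperature. They were washed and resuspended in Tyrode's buffer pH 7.4, and [Ca2+]i was read under stirring (ex 488/em 516 nm) before and after compound addition. EC50 is the half-maximal [Ca2+]i rise. Efficacy (100 µM compound) is expressed relative to 100 µM mustard oil; n = 4 means.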
Background: Calcium assays in cells follow changes in intracellular calcium, usually with a dye or a luminescent sensor.

For another experiment, the target named is Cannabinoid receptor 1 (Homo sapiens, UniProt P21554). Briefly: Binding affinity to human CB1 receptor expressed in COS cells. Format: cell-based. In short, it runs like this:
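Tested at CB1 receptors in transfected COS cells; means of 4 separate determinations.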

In experiment [2] the target is T1, Diacylglycerol lipase-alpha (Homo sapiens, UniProt Q9Y4D2).
T1 sequence (Q9Y4D2 whole entry): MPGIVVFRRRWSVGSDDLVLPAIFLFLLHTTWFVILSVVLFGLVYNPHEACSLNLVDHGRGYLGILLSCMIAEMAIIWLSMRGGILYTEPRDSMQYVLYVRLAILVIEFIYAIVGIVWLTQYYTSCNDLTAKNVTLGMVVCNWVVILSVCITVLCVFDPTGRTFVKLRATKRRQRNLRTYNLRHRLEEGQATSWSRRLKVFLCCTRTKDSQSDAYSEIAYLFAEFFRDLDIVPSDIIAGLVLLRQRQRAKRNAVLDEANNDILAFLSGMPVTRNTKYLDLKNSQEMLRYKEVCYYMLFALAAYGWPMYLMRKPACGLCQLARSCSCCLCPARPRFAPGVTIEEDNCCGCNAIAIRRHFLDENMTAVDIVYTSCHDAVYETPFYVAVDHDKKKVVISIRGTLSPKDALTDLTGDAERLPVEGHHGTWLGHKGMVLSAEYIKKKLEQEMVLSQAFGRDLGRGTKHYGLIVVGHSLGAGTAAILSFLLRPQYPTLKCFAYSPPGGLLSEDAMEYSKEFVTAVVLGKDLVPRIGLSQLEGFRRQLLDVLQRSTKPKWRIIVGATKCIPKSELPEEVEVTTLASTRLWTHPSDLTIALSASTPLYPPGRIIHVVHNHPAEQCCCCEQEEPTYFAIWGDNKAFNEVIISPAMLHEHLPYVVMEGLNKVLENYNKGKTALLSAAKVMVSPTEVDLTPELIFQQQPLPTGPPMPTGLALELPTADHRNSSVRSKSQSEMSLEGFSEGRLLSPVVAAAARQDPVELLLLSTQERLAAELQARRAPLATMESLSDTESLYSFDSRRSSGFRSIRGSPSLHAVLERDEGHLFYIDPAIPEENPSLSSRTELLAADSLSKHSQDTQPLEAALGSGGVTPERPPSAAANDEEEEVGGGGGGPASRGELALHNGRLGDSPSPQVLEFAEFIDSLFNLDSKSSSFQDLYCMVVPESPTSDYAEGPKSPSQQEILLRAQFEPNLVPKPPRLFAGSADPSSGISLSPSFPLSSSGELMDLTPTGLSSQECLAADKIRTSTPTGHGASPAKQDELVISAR
The experiment in a line: Inhibition of human DAGLalpha mediated sn-1-[14C]oleoyl-2-arachidonoyl-glycerol hydrolysis to 2-AG in COS cell. The essentials: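 Substrate: sn-1-[14C]oleoyl-2-arachidonoyl-glycerol. Conversion into 2-AG and [14C]oleic acid was followed using membranes of COS cells overexpressing human recombinant DAGLα; n = 4 means.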

The nature of experiment [3]: Inhibition of human MAGL mediated [14C]2-AG hydrolysis in COS cell. Format: cell-based. In short, it runs like this: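 Enzyme source was cytosolic fractions of COS cells (MAGL-expressing), with hydrolysis of [14C]2-AG as the read-out; means of 4 determinations.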
In experiment [4] the target is Transient receptor potential cation channel subfamily A member 1 (Rattus norvegicus, UniProt Q6RI86). Briefly: Agonist activity at rat TRPA1 channel expressed in human HEK293 cells assessed as elevation in intracellular calcium flux. It is filed as functional, cell-based. In short, it runs like this:
as §1

In experiment [5] the target is T2, Transient receptor potential cation channel subfamily V member 1 (Homo sapiens, UniProt Q8NER1). Briefly: Agonist activity at human TRPV1 channel expressed in human HEK293 cells assessed as elevation in intracellular calcium flux. It is filed as functional, cell-based. In short, it runs like this: (§2)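 HEK-293 cells overexpressing TRPV1 were used, with intracellular Ca2+ elevation as the read-out. The single-point value is the effect of 10 µM compound as percent of the Ca2+ response to 4 µM ionomycin. Data are means of 4 separate determinations.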
T2 sequence (Q8NER1 whole entry): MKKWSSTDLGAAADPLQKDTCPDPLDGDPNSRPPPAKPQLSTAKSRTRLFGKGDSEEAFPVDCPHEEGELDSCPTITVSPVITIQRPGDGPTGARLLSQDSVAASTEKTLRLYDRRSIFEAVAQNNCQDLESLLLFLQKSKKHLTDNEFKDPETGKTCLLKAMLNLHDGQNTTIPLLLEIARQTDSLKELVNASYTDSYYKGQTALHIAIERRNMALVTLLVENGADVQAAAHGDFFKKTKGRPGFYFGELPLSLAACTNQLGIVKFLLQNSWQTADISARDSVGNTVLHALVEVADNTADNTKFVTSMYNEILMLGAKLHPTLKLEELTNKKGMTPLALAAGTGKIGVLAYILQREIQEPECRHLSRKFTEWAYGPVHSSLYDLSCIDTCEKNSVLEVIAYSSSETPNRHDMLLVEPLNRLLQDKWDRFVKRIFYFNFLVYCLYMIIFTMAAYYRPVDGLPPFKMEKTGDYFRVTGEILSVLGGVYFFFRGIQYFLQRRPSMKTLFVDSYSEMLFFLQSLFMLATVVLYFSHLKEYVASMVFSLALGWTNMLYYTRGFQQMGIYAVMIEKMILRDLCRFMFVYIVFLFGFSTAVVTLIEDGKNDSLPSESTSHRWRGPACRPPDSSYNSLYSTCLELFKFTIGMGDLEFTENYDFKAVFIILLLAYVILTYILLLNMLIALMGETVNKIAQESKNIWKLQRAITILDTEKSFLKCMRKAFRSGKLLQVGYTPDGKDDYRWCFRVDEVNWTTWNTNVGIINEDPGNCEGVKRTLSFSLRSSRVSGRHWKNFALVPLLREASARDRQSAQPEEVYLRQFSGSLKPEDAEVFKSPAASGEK

The target in experiment [6] is T2, Transient receptor potential cation channel subfamily V member 1. The experiment in a line: Agonist activity at human TRPV1 channel expressed in human HEK293 cells assessed as elevation in intracellular calcium flux at 10 uM relative to ionomycin. Format: functional, cell-based. The essentials: as §2
In experiment [7] the target is T3, Fatty-acid amide hydrolase 1 (Rattus norvegicus, UniProt P97612).
T3 sequence (P97612 whole entry): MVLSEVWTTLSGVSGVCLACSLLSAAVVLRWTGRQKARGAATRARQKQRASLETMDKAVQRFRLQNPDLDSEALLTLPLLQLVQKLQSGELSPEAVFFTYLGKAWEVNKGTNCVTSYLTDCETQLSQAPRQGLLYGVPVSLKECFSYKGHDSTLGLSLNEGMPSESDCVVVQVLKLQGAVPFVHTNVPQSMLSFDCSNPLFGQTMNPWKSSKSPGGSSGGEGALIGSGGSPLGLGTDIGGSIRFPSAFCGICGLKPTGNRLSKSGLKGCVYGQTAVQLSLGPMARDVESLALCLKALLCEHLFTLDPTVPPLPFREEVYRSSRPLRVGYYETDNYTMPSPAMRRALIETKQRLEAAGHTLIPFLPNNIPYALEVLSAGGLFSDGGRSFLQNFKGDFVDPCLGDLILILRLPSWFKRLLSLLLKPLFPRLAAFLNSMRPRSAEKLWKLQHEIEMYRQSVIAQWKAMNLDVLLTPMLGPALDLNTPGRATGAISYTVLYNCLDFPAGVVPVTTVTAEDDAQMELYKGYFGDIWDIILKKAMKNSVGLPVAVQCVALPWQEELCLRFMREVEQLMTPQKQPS
The experiment in a line: Inhibition of rat brain FAAH mediated [14C]anandamide hydrolysis. The essentials: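 Hydrolysis of [14C]anandamide was measured with rat brain membranes as the enzyme source; means of n = 4.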

The test system of the next experiment is RBL-2H3. The experiment in a line: Inhibition of [14C]anandamide uptake in rat RBL-2H3. Format: functional, cell-based. The essentials: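 Uptake of [14C]anandamide was measured in intact RBL-2H3 cells; means of n = 4.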

Structures are written as SMILES.

Cannabinoid receptor 1, sequence (P21554 whole entry): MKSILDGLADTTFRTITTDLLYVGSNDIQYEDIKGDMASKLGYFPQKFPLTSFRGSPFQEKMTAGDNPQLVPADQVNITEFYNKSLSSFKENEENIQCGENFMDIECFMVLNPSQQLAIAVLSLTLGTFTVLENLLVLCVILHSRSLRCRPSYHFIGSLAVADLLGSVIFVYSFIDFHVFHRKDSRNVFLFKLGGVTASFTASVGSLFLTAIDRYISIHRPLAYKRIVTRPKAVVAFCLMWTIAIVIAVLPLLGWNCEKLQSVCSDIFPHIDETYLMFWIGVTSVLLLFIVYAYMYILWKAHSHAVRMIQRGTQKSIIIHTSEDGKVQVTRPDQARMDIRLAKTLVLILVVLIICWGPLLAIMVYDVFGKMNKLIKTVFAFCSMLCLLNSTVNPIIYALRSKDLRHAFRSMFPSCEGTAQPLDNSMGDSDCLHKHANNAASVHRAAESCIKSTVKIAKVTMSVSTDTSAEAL
Cannabinoid receptor 2, sequence (P34972 whole entry): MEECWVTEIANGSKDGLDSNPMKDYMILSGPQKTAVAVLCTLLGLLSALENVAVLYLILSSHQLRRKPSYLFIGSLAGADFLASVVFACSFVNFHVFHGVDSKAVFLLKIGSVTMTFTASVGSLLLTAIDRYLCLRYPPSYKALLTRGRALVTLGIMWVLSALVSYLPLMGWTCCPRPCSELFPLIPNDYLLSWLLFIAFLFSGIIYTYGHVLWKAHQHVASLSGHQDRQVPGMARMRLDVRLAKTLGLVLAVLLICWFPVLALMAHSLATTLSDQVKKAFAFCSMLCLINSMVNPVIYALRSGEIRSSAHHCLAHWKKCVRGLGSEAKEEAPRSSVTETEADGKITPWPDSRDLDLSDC
Transient receptor potential cation channel subfamily A member 1 (Rattus norvegicus), sequence (Q6RI86 whole entry): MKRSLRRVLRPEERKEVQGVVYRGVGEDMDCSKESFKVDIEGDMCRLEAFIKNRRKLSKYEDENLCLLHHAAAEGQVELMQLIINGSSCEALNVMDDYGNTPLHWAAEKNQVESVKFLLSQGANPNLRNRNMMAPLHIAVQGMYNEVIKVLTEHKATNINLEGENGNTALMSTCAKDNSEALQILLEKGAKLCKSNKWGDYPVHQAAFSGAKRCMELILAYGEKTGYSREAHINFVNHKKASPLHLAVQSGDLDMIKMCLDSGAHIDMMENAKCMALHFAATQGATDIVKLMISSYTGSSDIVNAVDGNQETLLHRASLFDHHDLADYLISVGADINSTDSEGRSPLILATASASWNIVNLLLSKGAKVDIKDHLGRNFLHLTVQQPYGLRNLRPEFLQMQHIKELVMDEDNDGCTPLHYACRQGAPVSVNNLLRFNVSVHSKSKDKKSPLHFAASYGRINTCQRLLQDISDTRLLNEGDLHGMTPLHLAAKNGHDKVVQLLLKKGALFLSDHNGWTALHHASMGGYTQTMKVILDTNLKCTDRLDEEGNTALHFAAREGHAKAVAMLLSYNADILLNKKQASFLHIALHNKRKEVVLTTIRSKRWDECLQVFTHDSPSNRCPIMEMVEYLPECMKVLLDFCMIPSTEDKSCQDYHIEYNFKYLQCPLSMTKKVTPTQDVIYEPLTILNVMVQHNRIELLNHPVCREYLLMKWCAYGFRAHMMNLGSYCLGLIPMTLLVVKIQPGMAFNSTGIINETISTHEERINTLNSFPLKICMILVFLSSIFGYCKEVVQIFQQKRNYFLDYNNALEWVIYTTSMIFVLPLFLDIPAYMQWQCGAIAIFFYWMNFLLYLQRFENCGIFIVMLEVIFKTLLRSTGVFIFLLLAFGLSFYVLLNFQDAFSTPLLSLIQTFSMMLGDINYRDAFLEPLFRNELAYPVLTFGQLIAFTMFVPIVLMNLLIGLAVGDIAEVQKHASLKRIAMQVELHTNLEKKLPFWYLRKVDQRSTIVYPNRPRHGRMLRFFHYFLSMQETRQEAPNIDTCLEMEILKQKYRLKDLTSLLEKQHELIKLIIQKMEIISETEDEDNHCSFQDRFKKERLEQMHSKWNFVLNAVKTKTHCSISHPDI
Transient receptor potential cation channel subfamily A member 1, sequence (Q6RI86 whole entry): as above

Consider `CC(=O)Cn1nnc(Cc2ccc(-c3ccccc3)cc2)n1`, for which the values for the Ki at Cannabinoid receptor 2 and on Cannabinoid receptor 1 were 5.2 µM and above 10 µM, respectively. Moreover, the Efficacy in experiment [1] amounted to 61.4%; in experiment [6] it was 0%. Moreover, the IC50 (as a rule, the midpoint of a concentration-inhibition curve) in [2] was above 10 µM; in [3], above 10 µM; in experiment [7], above 50 µM; with RBL-2H3, above 25 µM. The EC50 in experiment [4] and in experiment [5] was above 100 µM throughout.

For the molecule `CC(C)Cn1nnnc1Cc1ccc(-c2ccccc2)cc1`, the values for the Ki at Cannabinoid receptor 2 and on Cannabinoid receptor 1 were 7.7 µM and above 10 µM, respectively. Further, the Efficacy in [1] worked out at 50.8%; in experiment [6] it was 4.7%. Also, the IC50 in [2] is above 10 µM; in experiment [3], above 10 µM; in [7] it was above 50 µM; in the experiment with RBL-2H3, above 25 µM. Further, the EC50 in experiment [4] and in experiment [5] was above 100 µM each time.

`CC(=O)Cn1nnc(CNC(=O)c2ccc(-c3ccccc3)cc2)n1`: the Ki on Cannabinoid receptor 2 and at Cannabinoid receptor 1 was above 10 µM each time. The Efficacy is 14% in experiment [1] and 0% in [6]. Further, the IC50 in [2] was above 10 µM; in [3], above 10 µM; in experiment [7], above 50 µM; with RBL-2H3, above 25 µM. In addition, the EC50 in experiment [4] and in experiment [5] was above 100 µM each time.

As to `CC(=O)Cn1nnnc1Cc1ccc(-c2ccccc2)cc1`, the inhibitory constant (Ki) at Cannabinoid receptor 2 and at Cannabinoid receptor 1 was above 10 µM each time. Moreover, the Efficacy is 11.4% in experiment [1] and 0% in experiment [6]. In addition, the IC50 in experiment [2] was above 10 µM; in experiment [3], above 10 µM; in [7], above 50 µM; with RBL-2H3, 5 µM. In addition, the EC50 in experiment [4] and in [5] was above 100 µM throughout.

As to `COC(=O)Cn1nnc(CNC(=O)c2ccc(-c3ccccc3)cc2)n1`, the Ki at Cannabinoid receptor 2 and at Cannabinoid receptor 1 was above 10 µM each time. In addition, the Efficacy in experiment [1] was 0%; in [6], 2.2%. For the same molecule, the IC50 is above 10 µM in experiment [2], above 10 µM in experiment [3], above 50 µM in [7] and above 25 µM in the experiment with RBL-2H3. The EC50 in experiment [4] and in [5] was above 100 µM each time.

Regarding `CC(C)Cn1nnnc1CNC(=O)c1ccc(-c2ccccc2)cc1`, the Ki on Cannabinoid receptor 2 and on Cannabinoid receptor 1 was above 10 µM in each case. The Efficacy came to 26.1% in experiment [1] and 9.1% in experiment [6]. The IC50 in [2] was above 10 µM; in experiment [3], above 10 µM; in experiment [7], above 50 µM; in the experiment with RBL-2H3, above 25 µM. Moreover, the figures for the EC50 in experiment [4] and in experiment [5] were above 100 µM and 15 µM, respectively.

For the molecule `CC(C)Cn1nnc(Cc2ccc(-c3ccccc3)cc2)n1`, the Ki (in general, a dissociation constant, usually derived from enzyme kinetics or from competition with a known ligand) at Cannabinoid receptor 2 was found to be 4.7 µM; at Cannabinoid receptor 1 it was 1.6 µM. Further, the Efficacy in experiment [1] is 136%; in experiment [6], 20.7%. The IC50 in experiment [2] was above 10 µM; in experiment [3], above 10 µM; in experiment [7], above 50 µM; in the experiment with RBL-2H3, above 25 µM. Also, the EC50 – broadly, the midpoint of the concentration-response curve – in [4] was determined as 26.3 µM; in [5], 10 µM.

With `N#CCn1nnnc1CNC(=O)c1ccc(-c2ccccc2)cc1`, the Ki at Cannabinoid receptor 2 and on Cannabinoid receptor 1 was above 10 µM in each case. Moreover, the Efficacy in experiment [1] stood at 0%; in experiment [6], 6.3%. The IC50 in experiment [2] is above 10 µM; in experiment [3] it was above 10 µM; in [7], above 50 µM; with RBL-2H3 it was above 25 µM. The concentration giving a half-maximal response (EC50) in experiment [4] and in experiment [5] was above 100 µM each time.

Consider `CN(C)C(=O)Cn1nnc(Cc2ccc(-c3ccccc3)cc2)n1`, for which the Ki at Cannabinoid receptor 2 and at Cannabinoid receptor 1 was above 10 µM in each case. The Efficacy in experiment [1] turned out to be 0%; in [6], 5.3%. Also, the IC50 in experiment [2] was above 10 µM; in experiment [3], above 10 µM; in experiment [7], above 50 µM; in the experiment with RBL-2H3, above 25 µM. Also, the EC50 in experiment [4] and in [5] was above 100 µM throughout.

As to `CN(C)C(=O)Cn1nnc(CNC(=O)c2ccc(-c3ccccc3)cc2)n1`, the Ki on Cannabinoid receptor 2 and on Cannabinoid receptor 1 was above 10 µM each time. For the same molecule, the Efficacy in [1] was 0%; in experiment [6], 1.2%. Also, the IC50 is above 10 µM in experiment [2], above 10 µM in experiment [3], above 50 µM in experiment [7] and 2.3 µM in the experiment on RBL-2H3. Also, the EC50 in [4] and in experiment [5] was above 100 µM throughout.

As to `CC(=O)Cn1nnnc1CNC(=O)c1ccc(-c2ccccc2)cc1`, the Ki at Cannabinoid receptor 2 and at Cannabinoid receptor 1 was above 10 µM each time. The Efficacy in experiment [1] came out at 0%; in experiment [6] it was 7.7%. In addition, the IC50 was above 10 µM in experiment [2], above 10 µM in experiment [3], above 50 µM in experiment [7] and 12.5 µM with RBL-2H3. The EC50 in experiment [4] and in experiment [5] was above 100 µM in each case.

Consider `CN(C)C(=O)Cn1nnnc1Cc1ccc(-c2ccccc2)cc1`, for which the Ki at Cannabinoid receptor 2 and at Cannabinoid receptor 1 was above 10 µM each time. Moreover, the Efficacy turned out to be 0% in experiment [1] and 4% in experiment [6]. For the same molecule, the IC50 in experiment [2] was above 10 µM; in [3], above 10 µM; in [7] it was above 50 µM; in the experiment on RBL-2H3 it was 5.1 µM. The EC50 in [4] and in experiment [5] was above 100 µM each time.

Regarding `N#CCn1nnc(CNC(=O)c2ccc(-c3ccccc3)cc2)n1`, the Ki on Cannabinoid receptor 2 and at Cannabinoid receptor 1 was above 10 µM each time. Further, the figures for the Efficacy in experiment [1] and in experiment [6] were 0% and 2.6%, respectively. Besides, the IC50 in [2] is above 10 µM; in experiment [3], above 10 µM; in [7], above 50 µM; in the experiment with RBL-2H3, above 25 µM. The EC50 in experiment [4] and in [5] was above 100 µM each time.
